Reference: PubChem BioAssay AID602345 (The Scripps Research Institute Molecular Screening Center, 2012)
Calls of active or inactive are those of the source.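 How the source made its calls: active means macrophage DAGL beta lipase probe labeling falls at least half after a 5 mg/kg dose in mice; inactive means 5 mg/kg yields less than half inhibition.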

Each compound was assayed against Diacylglycerol lipase-beta (Mus musculus) (UniProt Q91WC9) (assay: macrophage DAGLb activity after compound dosing – gel ABPP, in-gel fluorescence, mouse, peritoneal macrophages, in vivo study, late-stage follow-up (AID 602345)). Conditions: C57 mice i.p., gel ABPP HT-01.
Chain of Diacylglycerol lipase-beta (Mus musculus) (Q91WC9 whole entry, looked up): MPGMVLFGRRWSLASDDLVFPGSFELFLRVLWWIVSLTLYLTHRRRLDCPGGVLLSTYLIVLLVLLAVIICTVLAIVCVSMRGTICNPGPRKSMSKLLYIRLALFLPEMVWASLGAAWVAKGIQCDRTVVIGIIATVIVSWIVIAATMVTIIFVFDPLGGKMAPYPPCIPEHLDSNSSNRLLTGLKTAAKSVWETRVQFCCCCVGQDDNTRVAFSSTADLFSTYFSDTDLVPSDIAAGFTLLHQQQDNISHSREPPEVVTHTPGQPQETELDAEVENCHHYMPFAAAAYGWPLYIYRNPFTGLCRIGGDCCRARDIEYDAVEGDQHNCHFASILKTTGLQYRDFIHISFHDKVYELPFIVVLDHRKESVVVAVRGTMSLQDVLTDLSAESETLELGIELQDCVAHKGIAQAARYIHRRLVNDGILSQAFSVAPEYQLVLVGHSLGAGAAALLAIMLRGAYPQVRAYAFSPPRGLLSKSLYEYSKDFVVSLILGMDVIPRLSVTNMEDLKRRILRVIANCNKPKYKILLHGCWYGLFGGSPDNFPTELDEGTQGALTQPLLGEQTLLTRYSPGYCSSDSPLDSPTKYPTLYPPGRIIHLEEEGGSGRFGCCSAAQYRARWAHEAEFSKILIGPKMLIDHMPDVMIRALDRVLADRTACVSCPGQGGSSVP
In short: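 Assay system: DAGLb in peritoneal macrophage membranes from thioglycollate-elicited C57 mice / Amount: macrophage membrane fraction at 1 mg/mL protein / Timing: 4 h in vivo exposure, 30 min probe step at 37 °C / Benchmarks: vehicle-only mice / Measured by: in-gel fluorescence scanning after SDS-PAGE separation / Replicates: two mice per dose group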

SMILES	outcome
COc1ccccc1-c1ccc(-c2cn(C(=O)N3CCCCC3Cc3ccccc3)nn2)cc1 (stereo not drawn)	active
O=C(N1CCCCC1Cc1ccccc1)n1cc(-c2ccc(-c3ccccc3)cc2)nn1 (stereo not drawn)	active
O=C(N1CCCCC1Cc1ccccc1)n1cc(-c2ccc(-c3ccccc3C(F)(F)F)cc2)nn1 (stereo not drawn)	active
